In ChEMBL document CHEMBL4261550, “Triazolopyrimidines identified as reversible myeloperoxidase inhibitors” (Medchemcomm, 2017):
Activity calls are given as the source filed them. The calls are words filed in the database; no cut-off is given here.

Assays:
[1] = biological target: T1, Myeloperoxidase (Homo sapiens) (UniProt P05164); assay: Reversible inhibition of human MPO peroxidase activity at 50 to 250 nM preincubated for up to 30 mins followed by H2O2 addition and 2 to 10 times compound dilution measured at 30 secs time interval for 5 mins by amplex red reagent based fluorescence assay
T1 sequence (whole entry): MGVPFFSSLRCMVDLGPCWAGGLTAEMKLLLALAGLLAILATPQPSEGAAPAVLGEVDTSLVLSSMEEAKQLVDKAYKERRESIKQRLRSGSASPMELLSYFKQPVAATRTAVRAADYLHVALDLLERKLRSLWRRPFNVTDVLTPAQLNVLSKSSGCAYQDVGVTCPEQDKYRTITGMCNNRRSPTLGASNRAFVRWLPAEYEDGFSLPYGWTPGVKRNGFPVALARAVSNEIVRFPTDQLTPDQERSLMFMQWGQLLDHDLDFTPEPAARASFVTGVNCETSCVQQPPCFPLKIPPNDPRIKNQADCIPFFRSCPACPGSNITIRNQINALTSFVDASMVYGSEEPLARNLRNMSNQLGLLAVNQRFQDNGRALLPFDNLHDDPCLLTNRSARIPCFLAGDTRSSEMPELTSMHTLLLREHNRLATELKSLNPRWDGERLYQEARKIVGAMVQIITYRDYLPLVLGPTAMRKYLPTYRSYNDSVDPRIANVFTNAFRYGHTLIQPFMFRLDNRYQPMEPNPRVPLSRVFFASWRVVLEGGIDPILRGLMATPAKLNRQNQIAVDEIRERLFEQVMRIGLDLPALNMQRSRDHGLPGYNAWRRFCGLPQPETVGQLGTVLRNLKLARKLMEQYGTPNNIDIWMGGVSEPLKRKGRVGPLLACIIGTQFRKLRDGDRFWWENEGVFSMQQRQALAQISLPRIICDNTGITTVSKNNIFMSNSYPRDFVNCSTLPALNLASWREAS
Procedure, shortened: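 20 nM MPO in phosphate buffer with 100 nM H2O2 and inhibitor at 2–10-fold enzyme concentration. Controls: 0.2% DMSO, irreversible hydrazide. Aliquots taken after 2, 10, 20 and 30 min and passed through a G50 spin column. 5 µL flow-through assayed by Amplex Red; initial rate gave % activity remaining versus control. Also run with 100 mM NaCl and 150 µM L-methionine.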

[2] = biological target: Cytochrome P450 3A4 (Homo sapiens, UniProt P08684); assay: Inhibition of CYP3A4 (unknown origin); assay type: ADME
Cytochrome P450 3A4, sequence (P08684 whole entry): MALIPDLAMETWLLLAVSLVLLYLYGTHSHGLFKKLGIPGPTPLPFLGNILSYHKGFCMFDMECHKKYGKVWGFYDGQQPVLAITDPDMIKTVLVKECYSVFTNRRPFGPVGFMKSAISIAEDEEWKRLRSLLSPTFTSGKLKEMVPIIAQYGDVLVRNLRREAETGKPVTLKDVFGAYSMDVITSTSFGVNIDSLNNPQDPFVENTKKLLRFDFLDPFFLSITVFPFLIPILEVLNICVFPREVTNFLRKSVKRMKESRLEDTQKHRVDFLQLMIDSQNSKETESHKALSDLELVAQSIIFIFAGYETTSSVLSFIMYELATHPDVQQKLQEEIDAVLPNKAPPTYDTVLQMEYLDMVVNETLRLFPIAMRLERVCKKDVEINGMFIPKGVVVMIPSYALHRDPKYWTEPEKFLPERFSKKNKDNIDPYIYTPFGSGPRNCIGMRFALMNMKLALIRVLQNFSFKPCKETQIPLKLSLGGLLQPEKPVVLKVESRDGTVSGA

[3] = Protein binding in human plasma; assay type: ADME, cell-free; conditions: read-out: PPB
[4] = Protein binding in mouse plasma; assay type: ADME, cell-free; conditions: read-out: PPB (converted)
[5] = tested on: Mus musculus; assay: In vivo inhibition of MPO in PMA-stimulated C57BL6 mouse neutrophil degranulation model assessed as reduction in HOCl production at 30 mg/kg, po pretreated for 20 mins followed by PMA stimulation and measured after 2 mins by luminol chemiluminescence assay relative to control; assay type: functional
Procedure, shortened: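 C57Bl6 mice dosed orally 30 mpk or vehicle 20 min before retro-orbital PMA 0.62 mg/kg; blood drawn 2 min after PMA and held on ice; 100 μL blood mixed with luminol, chemiluminescence read kinetically 25 min at 37 °C, HOCl production rate calculated.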

[6] = tested on: Mus musculus; assay: In vivo inhibition of MPO in PMA-stimulated C57BL6 mouse neutrophil degranulation model assessed as reduction in HOCl production at 100 mg/kg, po pretreated for 20 mins followed by PMA stimulation and measured after 2 mins by luminol chemiluminescence assay relative to control; assay type: functional
[7] = Plasma concentration in PMA-stimulated C57BL6 mouse neutrophil degranulation model at 100 mg/kg, po after 20 mins; assay type: ADME, organism-based
[8] = Ratio of plasma concentration in PMA-stimulated C57BL6 mouse neutrophil degranulation model at 30 mg/kg, po after 20 mins to in vitro IC50 for MPO in PMA-stimulated human neutrophils; assay type: ADME, organism-based; conditions: in vivo
[9] = Ratio of plasma concentration in PMA-stimulated C57BL6 mouse neutrophil degranulation model at 100 mg/kg, po after 20 mins to in vitro IC50 for MPO in PMA-stimulated human neutrophils; assay type: ADME, organism-based; conditions: in vivo
[10] = biological target: T2, Myeloperoxidase (Homo sapiens, UniProt P05164); assay: Inhibition of human MPO chlorination activity assessed as reduction in ApoA1-mediated [1,2 3H]-cholesterol efflux in PMA-stimulated human THP1 cells preincubated with enzyme and ApoA1 for 30 mins in presence of H2O2 followed by addition to THP1 cells and measured after overnight incubation
T2 sequence (P05164 whole entry): T1 sequence (whole entry)

[11] = biological target: Cytochrome P450 2C9 (Homo sapiens, UniProt P11712); assay: Inhibition of CYP2C9 (unknown origin); assay type: ADME
Cytochrome P450 2C9, sequence (P11712 whole entry): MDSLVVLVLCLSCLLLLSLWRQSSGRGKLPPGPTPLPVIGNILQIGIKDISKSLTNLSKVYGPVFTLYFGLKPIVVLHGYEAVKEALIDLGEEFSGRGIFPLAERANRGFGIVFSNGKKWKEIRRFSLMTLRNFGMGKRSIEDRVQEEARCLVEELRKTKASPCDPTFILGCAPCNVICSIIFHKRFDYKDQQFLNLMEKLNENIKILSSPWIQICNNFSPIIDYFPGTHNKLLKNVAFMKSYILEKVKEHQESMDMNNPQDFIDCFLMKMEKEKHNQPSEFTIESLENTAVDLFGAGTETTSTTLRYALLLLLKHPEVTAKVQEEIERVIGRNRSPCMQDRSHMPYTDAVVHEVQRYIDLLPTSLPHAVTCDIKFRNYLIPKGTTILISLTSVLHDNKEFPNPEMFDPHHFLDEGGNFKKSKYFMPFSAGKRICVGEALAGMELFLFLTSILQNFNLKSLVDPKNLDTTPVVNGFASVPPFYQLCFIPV

| inhibition [1] | IC50 [2] [µM] | fraction unbound [3] | fraction unbound [4] | concentration at 20 min [7] [µM] | Ratio [8] | Ratio [9] | EC50 [10] [µM] | IC50 [11] [µM] | SMILES | inhibition in vivo at 30 mg/kg [5] [%] | inhibition in vivo at 100 mg/kg [6] [%] |
| --- | --- | --- | --- | --- | --- | --- | --- | --- | --- | --- | --- |
| Active | 14 | 0.01 | 0.13 | 460 | 36 | 92 | 10 |  | Nc1nc(OCc2ccccc2)c2[nH]nnc2n1 | 50 | 70 |
|  |  |  |  |  |  |  |  | < 0.1 | Nc1ccc(Oc2cc(Cl)c(Cl)cc2Cl)cn1 |  |  |
